Data from ChEMBL document CHEMBL3259728, “Design, synthesis and biological evaluation of some novel substituted quinazolines as antitumor agents” (2014).

How the values were obtained:
Type in all cases: functional
[1] = test system: NCI-H522; test: Growth inhibition of human NCI-H522 cells at 10 uM after 48 hrs by SRB assay; details: NCI-H522, 48 h, read-out: GI
Procedure, shortened: (§1)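 NCI-60 primary one-dose screen run at the US NCI, with human tumour lines from nine cancer types. Compound added once at 10^-5 M, followed by 48 h incubation. End point was sulforhodamine B protein staining read spectrophotometrically. Result given as percent growth of treated cells against untreated controls, reported as % growth inhibition.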

[2] = test system: 786-0; test: Growth inhibition of human 786-0 cells at 10 uM after 48 hrs by SRB assay; details: 786-0, 48 h, read-out: GI
Procedure, shortened: (§2)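 NCI primary one-dose screen. A single concentration of 10^-5 M was added to the cell culture, followed by 48 h incubation and an SRB protein-dye endpoint read spectrophotometrically. Results are growth percentage relative to untreated control cells, reported as % growth inhibition.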

[3] = test system: A498; test: Growth inhibition of human A498 cells at 10 uM after 48 hrs by SRB assay; details: A498, 48 h, read-out: GI; procedure, shortened: as §2
[4] = test system: MDA-MB-468; test: Growth inhibition of human MDA-MB-468 cells assessed as cell growth at 10 uM after 48 hrs by SRB assay; details: MDA-MB-468, 48 h, read-out: GI; procedure, shortened: as §1
[5] = test system: RPMI-8226; test: Growth inhibition of human RPMI8226 cells at 10 uM after 48 hrs by SRB assay; details: RPMI-8226, 48 h, read-out: GI; procedure, shortened: as §1
[6] = Growth inhibition of human BT549 cells at 10 uM after 48 hrs by SRB assay; details: BT-549, 48 h, read-out: GI; procedure, shortened: as §2
[7] = test system: SK-MEL-28; test: Growth inhibition of human SK-MEL-28 cells at 10 uM after 48 hrs by SRB assay; details: SK-MEL-28, 48 h, read-out: GI; procedure, shortened: as §1
[8] = test system: SNB-19; test: Growth inhibition of human SNB19 cells at 10 uM after 48 hrs by SRB assay; details: SNB-19, 48 h, read-out: GI; procedure, shortened: as §1
[9] = test system: MCF7; test: Growth inhibition of human MCF7 cells at 10 uM after 48 hrs by SRB assay; details: MCF7, 48 h, read-out: GI; procedure, shortened: as §1
[10] = test system: MDA-MB-435; test: Growth inhibition of human MDA-MB-435 cells at 10 uM after 48 hrs by SRB assay; details: MDA-MB-435, 48 h, read-out: GI; procedure, shortened: as §1
[11] = Growth inhibition of human LOXIMVI cells at 10 uM after 48 hrs by SRB assay; details: LOX IMVI, read-out: GI; procedure, shortened: as §1
[12] = Growth inhibition of human OVCAR3 cells at 10 uM after 48 hrs by SRB assay; details: OVCAR-3, 48 h, read-out: GI; procedure, shortened: as §1
[13] = test system: CAKI-1; test: Growth inhibition of human CAKI-1 cells at 10 uM after 48 hrs by SRB assay; details: CAKI-1, 48 h, read-out: GI; procedure, shortened: as §2
[14] = test system: HCT-116; test: Growth inhibition of human HCT116 cells at 10 uM after 48 hrs by SRB assay; details: HCT-116, 48 h, read-out: GI; procedure, shortened: as §1
[15] = test system: SNB-75; test: Growth inhibition of human SNB75 cells at 10 uM after 48 hrs by SRB assay; details: SNB-75, 48 h, read-out: GI; procedure, shortened: as §1
[16] = test system: ACHN; test: Growth inhibition of human ACHN cells at 10 uM after 48 hrs by SRB assay; details: read-out: GI; procedure, shortened: as §2
[17] = test system: SK-MEL-2; test: Growth inhibition of human SK-MEL-2 cells at 10 uM after 48 hrs by SRB assay; details: SK-MEL-2, 48 h, read-out: GI; procedure, shortened: as §1
[18] = test system: COLO 205; test: Growth inhibition of human COLO205 cells at 10 uM after 48 hrs by SRB assay; details: COLO 205, 48 h, read-out: GI; procedure, shortened: as §2
[19] = Growth inhibition of human HCC2998 cells at 10 uM after 48 hrs by SRB assay; details: HCC 2998, 48 h, read-out: GI; procedure, shortened: as §1
[20] = test system: PC-3; test: Growth inhibition of human PC3 cells at 10 uM after 48 hrs by SRB assay; details: PC-3, 48 h, read-out: GI; procedure, shortened: as §1
[21] = Growth inhibition of human UACC257 cells at 10 uM after 48 hrs by SRB assay; details: UACC-257, 48 h, read-out: GI; procedure, shortened: as §1
[22] = test system: NCI-H226; test: Growth inhibition of human NCI-H226 cells at 10 uM after 48 hrs by SRB assay; details: NCI-H226, 48 h, read-out: GI; procedure, shortened: as §1
[23] = test system: HT-29; test: Growth inhibition of human HT-29 cells at 10 uM after 48 hrs by SRB assay; details: HT-29, 48 h, read-out: GI; procedure, shortened: as §1
[24] = test system: KM12; test: Growth inhibition of human KM12 cells at 10 uM after 48 hrs by SRB assay; details: KM12, 48 h, read-out: GI; procedure, shortened: as §1
[25] = Growth inhibition of human OVCAR5 cells at 10 uM after 48 hrs by SRB assay; details: OVCAR-5, 48 h, read-out: GI; procedure, shortened: as §1
[26] = Growth inhibition of human NCI-ADR-RES cells at 10 uM after 48 hrs by SRB assay; details: read-out: GI; procedure, shortened: as §1
[27] = test system: DU-145; test: Growth inhibition of human DU145 cells at 10 uM after 48 hrs by SRB assay; details: DU-145, 48 h, read-out: GI; procedure, shortened: as §1
[28] = Growth inhibition of human OVCAR8 cells at 10 uM after 48 hrs by SRB assay; details: OVCAR-8, 48 h, read-out: GI; procedure, shortened: as §1
[29] = Growth inhibition of human UACC62 cells at 10 uM after 48 hrs by SRB assay; details: UACC-62, 48 h, read-out: GI; procedure, shortened: as §1
[30] = test system: U-251; test: Growth inhibition of human U251 cells at 10 uM after 48 hrs by SRB assay; details: U-251, 48 h, read-out: GI; procedure, shortened: as §1
[31] = test system: HOP-62; test: Growth inhibition of human HOP62 cells at 10 uM after 48 hrs by SRB assay; details: HOP-62, 48 h, read-out: GI; procedure, shortened: as §1
[32] = test system: NCI-H460; test: Growth inhibition of human NCI-H460 cells at 10 uM after 48 hrs by SRB assay; details: NCI-H460, 48 h, read-out: GI; procedure, shortened: as §1
[33] = test system: Malme-3M; test: Growth inhibition of human MALME-3M cells at 10 uM after 48 hrs by SRB assay; details: read-out: GI; procedure, shortened: as §1
[34] = Growth inhibition of human OVCAR4 cells at 10 uM after 48 hrs by SRB assay; details: OVCAR-4, 48 h, read-out: GI; procedure, shortened: as §1
[35] = test system: NCI-H23; test: Growth inhibition of human NCI-H23 cells at 10 uM after 48 hrs by SRB assay; details: NCI-H23, 48 h, read-out: GI; procedure, shortened: as §1
[36] = Growth inhibition of human MOLT4 cells at 10 uM after 48 hrs by SRB assay; details: MOLT-4, 48 h, read-out: GI; procedure, shortened: as §1
[37] = test system: A549; test: Growth inhibition of human A549 cells at 10 uM after 48 hrs by SRB assay; details: A549, 48 h, read-out: GI; procedure, shortened: as §2
[38] = test system: M14; test: Growth inhibition of human M14 cells at 10 uM after 48 hrs by SRB assay; details: M14, 48 h, read-out: GI; procedure, shortened: as §1

SMILES: Cc1ccc(C2=Nc3ccc(Cl)cc3C3=NNCC(=O)NN23)cc1
- inhibition of growth at 10 µM [1]: < 10%
- inhibition of growth at 10 µM [2]: < 10%
- inhibition of growth at 10 µM [3]: 34%
- inhibition of growth at 10 µM [4]: 11%
- inhibition of growth at 10 µM [5]: < 10%
- inhibition of growth at 10 µM [6]: < 10%
- inhibition of growth at 10 µM [7]: < 10%
- inhibition of growth at 10 µM [8]: < 10%
- inhibition of growth at 10 µM [9]: < 10%
- inhibition of growth at 10 µM [10]: < 10%
- inhibition of growth at 10 µM [11]: < 10%
- inhibition of growth at 10 µM [12]: < 10%
- inhibition of growth at 10 µM [13]: 14%
- inhibition of growth at 10 µM [14]: < 10%
- inhibition of growth at 10 µM [15]: < 10%
- inhibition of growth at 10 µM [16]: < 10%
- inhibition of growth at 10 µM [17]: < 10%
- inhibition of growth at 10 µM [18]: < 10%
- inhibition of growth at 10 µM [19]: < 10%
- inhibition of growth at 10 µM [20]: < 10%
- inhibition of growth at 10 µM [21]: < 10%
- inhibition of growth at 10 µM [22]: < 10%
- inhibition of growth at 10 µM [23]: < 10%
- inhibition of growth at 10 µM [24]: < 10%
- inhibition of growth at 10 µM [25]: < 10%
- inhibition of growth at 10 µM [26]: < 10%
- inhibition of growth at 10 µM [27]: < 10%
- inhibition of growth at 10 µM [28]: < 10%
- inhibition of growth at 10 µM [29]: < 10%
- inhibition of growth at 10 µM [30]: < 10%
- inhibition of growth at 10 µM [31]: < 10%
- inhibition of growth at 10 µM [32]: < 10%
- inhibition of growth at 10 µM [33]: < 10%
- inhibition of growth at 10 µM [34]: < 10%
- inhibition of growth at 10 µM [35]: < 10%
- inhibition of growth at 10 µM [36]: < 10%
- inhibition of growth at 10 µM [37]: 11%
- inhibition of growth at 10 µM [38]: < 10%
